Laboratory results taken from article PMC3198121 (Journal of Medicinal Chemistry, 2011).

Key:
Assay type in all cases: cell-based
[1] = target: T1, GPR35 (Homo sapiens, UniProt Q9HC97); test: DMR agonist assay in HT-29 cells; details: for agonist type in DMR assay: compared to zaprinast; for fold decrease in potency relative to 16a: compared with compound 16a
[2] = target: T1, GPR35; test: Tango β-arrestin translocation gene reporter assay in Tango GPR35-bla U2OS cells; details: for agonist type in Tango β-arrestin translocation assay: compared to zaprinast; for Tango assays % zaprinast: efficacy relative to zaprinast, Tango GPR35-bla U2OS cells
[3] = target: T1, GPR35; test: DMR agonist assay after shRNA knockdown of GPR35 in HT29; details: all compounds at 10 μM; n = 4; mock transfection as control
Outline: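 HT29 cells seeded at 5000/well on biosensor plates, 24 h at 37 °C, then transiently transfected (Effectene, 0.05 μg plasmid DNA) with GPR35 shRNA in GFP-expressing pGFP-V-RS vector or control plasmid. Medium was renewed next day. About 48 h post-transfection, cells were washed into HBSS (20 mM Hepes, pH 7.1) and equilibrated 1 h at 26 °C. Label-free DMR was recorded kinetically after a 2 min baseline and compound addition.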

[4] = target: T1, GPR35; details: HT29; for blockage of the compound-induced DMR by compound 17: compound 17 at 64 μM
[5] = target: T1, GPR35; test: Receptor internalization assay in HT29; details: HT-29; 1 μM 16a, 10 μM 15a; 1 h at 37 °C
Outline: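 HT29 cells seeded at 10000/well on chamber slides, 24 h at 37 °C, then exposed to compound or matching DMSO for 1 h at 37 °C. Cells were fixed in 4% formaldehyde for 15 min and blocked/permeabilized for 2 h (goat serum, BSA, Triton X-100). Staining used anti-GPR35 T-14 (intracellular epitope, 1:500, 24 h), then Alexa Fluor 594 anti-goat (1:500, 1 h RT), with DAPI nuclei. Read by confocal imaging.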

[6] = target: T1, GPR35; details: zaprinast 1 μM in DMSO treated cells; n = 90

T1 sequence (Q9HC97 whole entry): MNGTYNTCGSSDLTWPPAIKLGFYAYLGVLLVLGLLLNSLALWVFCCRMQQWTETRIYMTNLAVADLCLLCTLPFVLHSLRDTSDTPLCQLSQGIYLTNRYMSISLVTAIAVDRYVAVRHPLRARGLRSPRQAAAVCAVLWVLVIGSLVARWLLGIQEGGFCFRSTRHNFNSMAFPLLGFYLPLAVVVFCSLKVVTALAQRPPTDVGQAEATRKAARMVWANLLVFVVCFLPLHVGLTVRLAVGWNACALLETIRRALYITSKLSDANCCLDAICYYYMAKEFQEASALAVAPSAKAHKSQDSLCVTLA

In the case of CC1=C(C#N)C(=C(C#N)C#N)OC1(C)c1ccc(Cl)c(Cl)c1 (centres unmarked) [Compound 1, 2-(3-cyano-5-(3,4-dichlorophenyl)-4,5-dimethylfuran-2(5H)-ylidene)malononitrile], the “agonist type in DMR assay” value [1] is reported as “full agonist”, the “response in Tango assay” value [2] is reported as “dose-dependent and saturable responses” and the “agonist type in Tango β-arrestin translocation assay” value [2] is reported as “partial agonist”. For the same compound, the “effect of shRNA knockdown of GPR35 on the compound-induced DMR” value (from here on “effect of shRNA knockdown of GPR35”) [3] was “significantly attenuated”.
CC1=C(C#N)C(=C(C#N)C#N)OC1(c1ccccc1)C(F)(F)F (centres unmarked) [Compound 3, 2-(3-cyano-4-methyl-5-phenyl-5-(trifluoromethyl)furan-2(5H)-ylidene)malononitrile] was tested, and the “response in Tango assay” value [2] was “dose-dependent and saturable responses” and the “agonist type in Tango β-arrestin translocation assay” value [2] was “partial agonists”.
For CC1=C(C#N)C(=C(C#N)C#N)OC1(C)c1ccc(Cl)c(Cl)c1Cl (centres unmarked) [Compound 5, 2-(3-cyano-4,5-dimethyl-5-(2,3,4-trichlorophenyl)furan-2(5H)-ylidene)malononitrile], the “blockage of the compound-induced DMR by compound 17” value [4] was “only partially suppressed” and the “fold decrease in potency to trigger DMR signal relative to 1” value ([1]; DMR EC50, compared with compound 1) was 350 fold.
CC1=C(C#N)C(=C(C#N)C#N)OC12CCCCC2 [Compound 7, 2-(3-cyano-4-methyl-1-oxaspiro[4.5]dec-3-en-2-ylidene)malononitrile] was tested, and the “blockage of the compound-induced DMR by compound 17” value [4] was “only partially suppressed”, the “response in Tango assay” value [2] was “detectable responses” and the “agonist type in Tango β-arrestin translocation assay” value [2] was “partial agonists”. The “Tango assays % zaprinast” value [2] was “weak”.
CC1=C(C#N)C(=C(C#N)C#N)OC1(C)c1ccc(F)cc1F (centres unmarked) [Compound 8, 2-(3-cyano-5-(2,4-difluorophenyl)-4,5-dimethylfuran-2(5H)-ylidene)malononitrile] was tested, and the “blockage of the compound-induced DMR by compound 17” value [4] was “only partially suppressed”.
For CC1=C(C#N)C(=C(C#N)C#N)OC1(C)C [Compound 9, 2-(3-Cyano-4,5,5-trimethylfuran-2(5H)-ylidene)malononitrile], the “response in Tango assay” value [2] was “detectable responses”, the “agonist type in Tango β-arrestin translocation assay” value [2] was “partial agonists” and the “Tango assays % zaprinast” value [2] was “weak”. For the same compound, the “effect of shRNA knockdown of GPR35” value [3] was “significantly attenuated”.
In the case of O=C(O)c1cc2sccc2s1 [Compound 10, Thieno[3,2-b]thiophene-2-carboxylic Acid], the “fold decrease in potency relative to 16a” value ([1]; DMR EC50) is reported as “over 600 fold”, the “response in Tango assay” value [2] is reported as “detectable responses” and the “agonist type in Tango β-arrestin translocation assay” value [2] is reported as “partial agonists”.
With CCCCCCc1c(C(=O)O)sc2ccsc12 [Compound 11, 3-Hexylthieno[3,2-b]thiophene-2-carboxylic Acid] the “blockage of the compound-induced DMR by compound 17” value [4] was “only partially suppressed”, the “fold decrease in potency relative to 16a” value ([1]; DMR EC50) was “about 54 fold” and the “response in Tango assay” value [2] was “detectable responses”. The “agonist type in Tango β-arrestin translocation assay” value [2] was “partial agonists”.
In the case of CCCCCCc1csc2cc(C(=O)O)sc12 [Compound 12, 6-Hexylthieno[3,2-b]thiophene-2-carboxylic Acid], the “response in Tango assay” value [2] is reported as “detectable responses” and the “agonist type in Tango β-arrestin translocation assay” value [2] is reported as “partial agonists”.
In the case of Cc1csc2c1sc1cc(C(=O)O)sc12 [Compound 13, 5-Methyldithieno[3,2-b:2′,3′-d]thiophene-2-carboxylic Acid], the “blockage of the compound-induced DMR by compound 17” value [4] is reported as “only partially suppressed”, the “response in Tango assay” value [2] is reported as “detectable responses” and the “agonist type in Tango β-arrestin translocation assay” value [2] is reported as “partial agonists”. The “effect of shRNA knockdown of GPR35” value [3] was “significantly attenuated”.
CCOC(=O)c1sc2c(Br)csc2c1C [Compound 15a, Ethyl 6-Bromo-3-methylthieno[3,2-b]thiophene-2-carboxylate] was tested, and the “internalization of endogenous GPR35” value [5] was “unable to trigger receptor internalization”.
In the case of Cc1c(C(=O)O)sc2c(Br)csc12 [Compound 16a, 6-Bromo-3-methylthieno[3,2-b]thiophene-2-carboxylic Acid], the “agonist type in DMR assay” value [1] is reported as “full agonist”, the “internalization of endogenous GPR35” value [5] is reported as “significant internalization” and the “response in Tango assay” value [2] is reported as “dose-dependent and saturable responses”. For the same compound, the “agonist type in Tango β-arrestin translocation assay” value [2] was “full agonist” and the “effect of shRNA knockdown of GPR35” value [3] was “significantly attenuated”.
With CCCCCCCCc1c(C(=O)O)sc2c(Br)csc12 [Compound 16b, 6-Bromo-3-octylthieno[3,2-b]thiophene-2-carboxylic Acid] the “response in Tango assay” value [2] was “detectable responses” and the “agonist type in Tango β-arrestin translocation assay” value [2] was “partial agonists”.
With CCCCCCCCCCCc1c(C(=O)O)sc2c(Br)csc12 [Compound 16c, 6-Bromo-3-undecylthieno[3,2-b]thiophene-2-carboxylic Acid] the “response in Tango assay” value [2] was “dose-dependent and saturable responses” and the “agonist type in Tango β-arrestin translocation assay” value [2] was “partial agonists”.
COC(=O)c1cnn(-c2ccc(F)cc2F)c1/C=N/NC(=S)NC(C)(C)C [Compound 17, methyl-5-[(tert-butylcarbamothioylhydrazinylidene)methyl]-1-(2,4-difluorophenyl)-pyrazole-4-carboxylate, reference compound] was tested, and the “blockage of the zaprinast DMR by compound 17” value ([4]; compound 17 at 64 μM (highest dose)) was “almost completely blocked” and the “DMR agonist activity in HT-29” value [1] was “did not lead to any detectable DMR”.
For CCCOc1ccccc1-c1nc2[nH]nnc2c(=O)[nH]1 [zaprinast, reference compound], the “DMR assays % zaprinast” value ([1]; efficacy relative to zaprinast, HT-29, DMR amplitude at 8 min post stimulation) was 100 ± 5%, the “DMR amplitude, maximal response” value ([1]; zaprinast 1 μM (saturating dose), about 8 min poststimulation, n = 32) was 246 ± 11 pm and the “Tango assays % zaprinast” value [2] was 100 ± 7%. For the same compound, the “effect of shRNA knockdown of GPR35” value [3] was “significantly attenuated” and the “zaprinast DMR amplitude in the desensitization step (positive control)” value [6] was 238 ± 25 pm.
